Source: ChEMBL document CHEMBL4706496, “Discovery of novel aminopiperidinyl amide CXCR4 modulators through virtual screening and rational drug design” (Eur J Med Chem, 2020)
Values belong to the compound of their own block, whether it stands above or below them. The source made the active and inactive calls.

What was measured:
MDA-MB-231 = experiment: Antiinvasive activity against human MDA-MB-231 cells assessed as inhibition of cell migration at 100 nM incubated for 22 hrs by H and E staining based matrigel invasion assay; assay type: functional
How it was run: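 MDA-MB-231 cells (DMEM, 10% FBS, penicillin/streptomycin) seeded on Matrigel in upper chamber with compound at 100 nM; 200 ng/mL CXCL12 in lower chamber as chemoattractant. Invaded cells at the Matrigel bottom fixed in methanol, H&E stained and counted to give percentage invasion.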

[1] = target: C-X-C chemokine receptor type 4 (Homo sapiens) (UniProt P61073); experiment: Binding affinity to human CXCR4 in human MDA-MB-231 cells assessed as inhibition of CXCR4-targeted conjugate formation preincubated with compound followed by biotinylated-TN14003 addition and measured after 45 mins by competition based microscopic analysis; assay type: cell-based
Sequence of C-X-C chemokine receptor type 4 (Homo sapiens) (P61073 whole entry): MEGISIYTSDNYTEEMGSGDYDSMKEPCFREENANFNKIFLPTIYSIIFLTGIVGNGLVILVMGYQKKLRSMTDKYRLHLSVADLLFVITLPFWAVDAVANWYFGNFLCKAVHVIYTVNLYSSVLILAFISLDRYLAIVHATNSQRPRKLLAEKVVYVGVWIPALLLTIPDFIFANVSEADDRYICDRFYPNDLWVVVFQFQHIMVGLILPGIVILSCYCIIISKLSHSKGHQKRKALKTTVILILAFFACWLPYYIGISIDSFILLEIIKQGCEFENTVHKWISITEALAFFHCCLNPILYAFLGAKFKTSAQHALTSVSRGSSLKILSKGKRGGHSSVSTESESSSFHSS
How it was run: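 MDA-MB-231 cells in chamber slides preincubated with compound at 1, 10, 100 and 1000 nM. Then fixed in 4% formaldehyde, incubated with 50 nM biotinylated TN14003, and stained with streptavidin–rhodamine. Fluorescence imaged by microscopy and quantified. EC defined as the concentration blocking >50% of probe signal; IC50 obtained by curve fitting.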

Mus musculus [2] = experiment: Antiinflammatory activity in JAZ 007850 J:NU mouse assessed as decrease in carrageenan-induced paw edema treated at 10 mg/kg, ip qd starting 30 min after carrageenan challenge measured after 74 hrs
[3] = Stability in athymic nude-Foxn1 mouse serum measured upto 120 mins by HPLC method; assay type: ADME, cell-free; conditions: 2 h
How it was run: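 Blood from female athymic nude mice (7 weeks) taken from orbital venous sinus and spun at 13,000 rpm, 6 min, 4 °C. Supernatant mixed 4:1 with 10 mM aqueous compound solution (stock) and held at 36.6 °C. Samples at 0, 5, 15, 30, 60, 120 min passed through 10 kDa filter. Filtrate run on C18 HPLC, acetonitrile/water (0.1% TEA) 3:7, detection at 310 nm. Half-life from one-phase decay fit.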

Mus musculus [4] = experiment: Antiinflammatory activity in carrageenan-induced JAZ 007850 J:NU mouse model assessed as reduction in infiltration of CXCR-4 expressing cells at 10 mg/kg, ip qd measured after 74 hrs by immunohistochemistry assay; assay type: functional, organism-based
How it was run: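 Carrageenan paw edema tissue (male nude mice, 10 mg/kg i.p. daily, harvested 74 h) formalin-fixed, paraffin-embedded, deparaffinized. Antigen retrieval by microwaving in 10 mM sodium citrate pH 6.0. Blocked with hydrogen peroxide, avidin/biotin and horse serum. Anti-CXCR4 antibody at 1:500 overnight at 4 °C, then biotinylated secondary and avidin-biotin complex. Developed with diaminobenzidine, hematoxylin counterstain; H&E sections also examined.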

SMILES: O=C(NCCc1c[nH]c2ccccc12)C1CCN(C(=O)Cc2nnc(O)c3ccccc23)CC1
inhibition (MDA-MB-231): inactive | EC [1]: 1000 nM

SMILES: N[C@@H](C(=O)NC1CCN(C(=O)CCn2ccc3ccncc32)CC1)c1ccccc1
inhibition at 0.1 µM (MDA-MB-231): 68.6% | EC [1]: 100 nM

SMILES: C[C@H](C(=O)N[C@@H]1CCN(Cc2ccccc2)C1)N1CCC(C(=O)Nc2cc(O)ccc2Cl)CC1
inhibition (MDA-MB-231): inactive | EC [1]: > 1000 nM

SMILES: C[C@@H](NC(=O)[C@@H](N)c1ccccc1)C(=O)N1CCN(C(=O)CCn2ccc3ccncc32)CC1
inhibition at 0.1 µM (MDA-MB-231): 15.7% | EC [1]: 100 nM

The next lines start with results.

EC [1]: 100 nM
SMILES: O=C(CN1CCC(n2nnc(-c3cccs3)n2)CC1)Nc1ccc(Cn2cncn2)cc1
inhibition at 0.1 µM (MDA-MB-231): 40.9%

EC [1]: 1000 nM
SMILES: NC(=O)C1CCN(Cc2ccc(NC(=O)CCc3c[nH]c4ccccc34)cc2)CC1
inhibition (MDA-MB-231): inactive

t1/2 [3]: 1.28 h | EC [1]: 1 nM
SMILES: N=C(N)NCCC[C@H](N)C(=O)NC1CCN(C(=O)CCn2ccc3ccncc32)CC1
inhibition (Mus musculus [2]): Active | inhibition at 0.1 µM (MDA-MB-231): 78.5% | inhibition (Mus musculus [4]): Active

EC [1]: 10 nM
SMILES: O=C(Nc1ccc2c(c1)OCO2)C1CCN(C(=O)NC2CCN(Cc3ccccc3)CC2)CC1
inhibition at 0.1 µM (MDA-MB-231): 9.3%
